# Experimental data: paper PMC5481492 (Chemico-biological interactions, 2016)
# Like-named read-outs stand apart in the source and are kept apart here.
# Legend:
# [1] = target: T1, horse liver ADH1E (EqADH1E), wild-type (Equus caballus, UniProt P00327); test: Steady-state kinetics, wild-type enzyme; assay type: biochemical; conditions: enantioselectivity
# horse liver ADH1E S48T [2] = target: T2, horse liver ADH1E S48T (Equus caballus, UniProt P00327, S49T); test: Steady-state kinetics, S48T enzyme; assay type: biochemical; conditions: for Ratio of V/Km for (R)- to (S)-enantiomers: enantioselectivity; for Michaelis constant for coenzyme (Ka NAD+, Kq NADH) / Ki / Turnover number (V1/Et ethanol oxidation, V2/Et acetaldehyde reduction): pH 8.0, 25 °C; for Michaelis constant for coenzyme (Ka NAD+, Kq NADH): both substrates varied; for Ki: read-out: Inhibition constant for coenzyme (Kia NAD+, Kiq NADH)
# T2 sequence (P00327 whole entry S49T): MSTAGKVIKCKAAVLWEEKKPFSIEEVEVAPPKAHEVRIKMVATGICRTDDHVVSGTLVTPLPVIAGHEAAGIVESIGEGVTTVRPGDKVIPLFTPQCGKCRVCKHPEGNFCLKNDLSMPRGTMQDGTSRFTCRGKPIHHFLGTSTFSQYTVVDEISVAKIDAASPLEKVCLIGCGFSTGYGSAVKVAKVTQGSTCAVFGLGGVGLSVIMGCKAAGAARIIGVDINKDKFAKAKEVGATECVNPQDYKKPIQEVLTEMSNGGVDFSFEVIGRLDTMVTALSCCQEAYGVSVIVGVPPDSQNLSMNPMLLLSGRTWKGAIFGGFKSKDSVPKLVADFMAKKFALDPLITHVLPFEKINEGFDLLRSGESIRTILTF
# horse liver ADH1E F93A [3] = target: T3, horse liver ADH1E F93A (Equus caballus, UniProt P00327, F94A); test: Steady-state kinetics, F93A enzyme; assay type: biochemical; conditions: for Ratio of V/Km for (R)- to (S)-enantiomers: enantioselectivity; for Michaelis constant for coenzyme (Ka NAD+, Kq NADH): both substrates varied; for Ki: read-out: Inhibition constant for coenzyme (Kia NAD+, Kiq NADH)
# T3 sequence (P00327 whole entry F94A): as the sequence (P00327 whole entry S49T) above, with T49S, F94A counted along it
# [4] = target: T4, horse liver ADH1E S48T/F93A (Equus caballus, UniProt P00327, F94A/S49T); test: Steady-state kinetics, S48T/F93A enzyme; assay type: biochemical; conditions: for Increase of the R/S ratio (inversion of enantioselectivity) as compared to wild-type enzyme: S48T/F93A relative to wild-type; for Ratio of V/Km for (R)- to (S)-enantiomers: enantioselectivity; for Michaelis constant for coenzyme (Ka NAD+, Kq NADH) / Ki / Turnover number (V1/Et ethanol oxidation, V2/Et acetaldehyde reduction): pH 8.0, 25 °C; for Michaelis constant for coenzyme (Ka NAD+, Kq NADH): both substrates varied; for Ki: read-out: Inhibition constant for coenzyme (Kia NAD+, Kiq NADH)
# T4 sequence (P00327 whole entry S49T/F94A): as the sequence (P00327 whole entry S49T) above, with F94A counted along it
# [5] = target: T4, horse liver ADH1E S48T/F93A; test: Transient; assay type: biochemical; conditions: pH 8.0, 25 °C; 2 mM NAD+ (oxidation) or stoichiometric NADH (reduction)
# Outline: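 Stopped-flow (three-syringe, 2.5 ms dead time) at 25 °C in 33 mM sodium phosphate, 0.25 mM EDTA, pH 8.0. Enzyme at 6–15 μN (active sites) was mixed with 2 mM NAD⁺ and varied alcohol (oxidation), or with NADH equal to the enzyme concentration and varied carbonyl compound (reduction). A328 bursts (Δε 5500 M⁻¹cm⁻¹) were fitted as first-order; rate constants were analysed against substrate concentration.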
# [6] = target: T1, horse liver ADH1E (EqADH1E), wild-type; conditions: value in parentheses; cited from earlier work
# [7] = target: T1, horse liver ADH1E (EqADH1E), wild-type; conditions: pH 8.5, 25 °C, cited from earlier work
# horse liver ADH1E F93A [8] = target: T3, horse liver ADH1E F93A; test: Transient; assay type: biochemical; conditions: for K m (transient reaction) / k max (transient oxidation): pH 8.0, 25 °C, 2 mM NAD+
# horse liver ADH1E F93A [9] = target: T3, horse liver ADH1E F93A; conditions: cited from earlier work; for Substrate deuterium isotope effect on k max: value in brackets
# horse liver ADH1E S48A = horse liver ADH1E S48A (Equus caballus, UniProt P00327, S49A); test: Steady-state kinetics, S48A enzyme; assay type: biochemical; conditions: pH 8.0, 25 °C; for Michaelis constant for coenzyme (Ka NAD+, Kq NADH): both substrates varied; for Ki: read-out: Inhibition constant for coenzyme (Kia NAD+, Kiq NADH)
# Chain of horse liver ADH1E S48A (P00327 whole entry S49A): as the sequence (P00327 whole entry S49T) above, with T49A counted along it
# [10] = target: T1, horse liver ADH1E (EqADH1E), wild-type; conditions: pH 8.0, 25 °C; cited from earlier work
# [11] = target: T4, horse liver ADH1E S48T/F93A; test: Inhibition of ethanol oxidation, S48T/F93A enzyme; assay type: biochemical
# [12] = target: T1, horse liver ADH1E (EqADH1E), wild-type; conditions: cited from earlier work
# horse liver ADH1E S48T [13] = target: T2, horse liver ADH1E S48T; test: Inhibition of ethanol oxidation, S48T enzyme; assay type: biochemical
# horse liver ADH1E F93A [14] = target: T3, horse liver ADH1E F93A; test: Inhibition of ethanol oxidation, F93A enzyme; assay type: biochemical
# [15] = competitive against ethanol, pH 8.0, 25 °C
# T1 sequence (P00327 whole entry): as the sequence (P00327 whole entry S49T) above, with T49S counted along it
smiles,measurement,setting,value
"CCC(C)O (stereo not shown) [2-Butanol, 2-butanol]",Ratio of V/Km for (R)- to (S)-enantiomers,[1],0.45
same,Ratio of V/Km for (R)- to (S)-enantiomers,horse liver ADH1E S48T [2],0.88
same,Ratio of V/Km for (R)- to (S)-enantiomers,horse liver ADH1E F93A [3],1.1
same,Increase of the R/S ratio (inversion of enantioselectivity) as compared to wild-type enzyme,[4],10 fold
same,Ratio of V/Km for (R)- to (S)-enantiomers,[4],4.3
"CCC(C)=O [2-Butanone, 2-butanone]",Km,"[4]; ketone reduction, 0.1 mM NADH",12.7 ± 0.9 mM
same,V2/Et,"[4]; ketone reduction, 0.1 mM NADH",0.081 ± 0.002 s⁻¹
same,K m (transient reaction),[5],29 mM
same,k max (transient oxidation or reduction),[5],0.14 s⁻¹
same,k max (transient oxidation or reduction),[6],0.12 s⁻¹
same,Binding rate constant k−6,[7]; (pro-R)-2-butanone pathway,6.5 M⁻¹ s⁻¹
same,Dissociation rate constant k6,[7]; (pro-R)-2-butanone pathway,4.3 s⁻¹
same,Binding rate constant k−6,[7]; (pro-S)-2-butanone pathway,180 M⁻¹ s⁻¹
same,Dissociation rate constant k6,[7]; (pro-S)-2-butanone pathway,2.5 s⁻¹
"CCCCCCC(C)O (stereo not shown) [2-Octanol, 2-octanol]",Ratio of V/Km for (R)- to (S)-enantiomers,[1],0.0034
same,Ratio of V/Km for (R)- to (S)-enantiomers,horse liver ADH1E S48T [2],0.023
same,Ratio of V/Km for (R)- to (S)-enantiomers,horse liver ADH1E F93A [3],0.62
same,Increase of the R/S ratio (inversion of enantioselectivity) as compared to wild-type enzyme,[4],590 fold
same,Ratio of V/Km for (R)- to (S)-enantiomers,[4],2.0
"CC[C@@H](C)O [(R)-2-Butanol, (R)-2-butanol]",K m (transient reaction),[5],26 mM
same,k max (transient oxidation or reduction),[5],130 s⁻¹
same,K m (transient reaction),horse liver ADH1E F93A [8],1.2 mM
same,k max (transient oxidation),horse liver ADH1E F93A [8],44 s⁻¹
same,k max (transient oxidation or reduction),[6],15 s⁻¹
"CC[C@H](C)O [(S)-2-Butanol, (S)-2-butanol]",K m (transient reaction),[5],4.9 mM
same,k max (transient oxidation or reduction),[5],16 s⁻¹
same,K m (transient reaction),horse liver ADH1E F93A [8],1.3 mM
same,k max (transient oxidation),horse liver ADH1E F93A [8],29 s⁻¹
same,k max (transient oxidation or reduction),[6],2.5 s⁻¹
"O=Cc1ccccc1 [Benzaldehyde, benzaldehyde]",K m (transient reaction),[5],0.26 mM
same,k max (transient oxidation or reduction),[5],0.67 s⁻¹
same,k max (transient oxidation or reduction),horse liver ADH1E F93A [9],2.2 s⁻¹
same,Substrate deuterium isotope effect on k max,horse liver ADH1E F93A [9],3.4
same,K m (transient reaction),[6],0.49 mM
same,k max (transient oxidation or reduction),[6],320 s⁻¹
"OCc1ccccc1 [Benzyl alcohol, benzyl alcohol]",K m (transient reaction),[5],15 mM
same,k max (transient oxidation or reduction),[5],78 s⁻¹
same,k max (transient oxidation or reduction),horse liver ADH1E F93A [9],3.3 s⁻¹
same,Substrate deuterium isotope effect on k max,horse liver ADH1E F93A [9],4.0
same,K m (transient reaction),[6],0.03 mM
same,k max (transient oxidation or reduction),[6],24 s⁻¹
NC(=O)C1=CN([C@@H]2O[C@H](COP(=O)(O)OP(=O)(O)OC[C@H]3O[C@@H](n4cnc5c(N)ncnc54)[C@H](O)[C@@H]3O)[C@@H](O)[C@H]2O)C=CC1 [NADH],"Michaelis constant for coenzyme (Ka NAD+, Kq NADH)",horse liver ADH1E S48T [2],6.3 µM
same,Ki,horse liver ADH1E S48T [2],0.57 µM
same,"Michaelis constant for coenzyme (Ka NAD+, Kq NADH)",horse liver ADH1E S48A,44 µM
same,Ki,horse liver ADH1E S48A,21 µM
same,"Michaelis constant for coenzyme (Ka NAD+, Kq NADH)","horse liver ADH1E F93A [3]; pH 8.0, 25 °C",1.9 µM
same,Ki,"horse liver ADH1E F93A [3]; pH 8.0, 25 °C",0.036 µM
same,"Michaelis constant for coenzyme (Ka NAD+, Kq NADH)",[4],5.0 µM
same,Ki,[4],0.054 µM
same,Rate constant for binding of NADH,"horse liver ADH1E F93A [8]; transient kinetics, stated in a paragraph on the F93A and S48T/F93A enzymes",1e+07 M⁻¹ s⁻¹
same,"Michaelis constant for coenzyme (Ka NAD+, Kq NADH)",[10],5.8 µM
NC(=O)c1ccc[n+]([C@@H]2O[C@H](COP(=O)([O-])OP(=O)(O)OC[C@H]3O[C@@H](n4cnc5c(N)ncnc54)[C@H](O)[C@@H]3O)[C@@H](O)[C@H]2O)c1 [NAD^+],"Michaelis constant for coenzyme (Ka NAD+, Kq NADH)",horse liver ADH1E S48T [2],11 µM
same,Ki,horse liver ADH1E S48T [2],15 µM
same,"Michaelis constant for coenzyme (Ka NAD+, Kq NADH)",horse liver ADH1E S48A,200 µM
same,Ki,horse liver ADH1E S48A,110 µM
same,"Michaelis constant for coenzyme (Ka NAD+, Kq NADH)","horse liver ADH1E F93A [3]; pH 8.0, 25 °C",3.3 µM
same,Ki,"horse liver ADH1E F93A [3]; pH 8.0, 25 °C",44 µM
same,"Michaelis constant for coenzyme (Ka NAD+, Kq NADH)",[4],4.4 µM
same,Ki,[4],33 µM
same,"Michaelis constant for coenzyme (Ka NAD+, Kq NADH)",[10],3.9 µM
"c1cn[nH]c1 [Pyrazole, pyrazole]",Type of inhibition,[11],competitive inhibitor against varied concentrations of ethanol
same,Ki,[11]; [15],8.1 µM
same,Ki,[12],0.2 µM
CC=O [acetaldehyde],"Turnover number (V1/Et ethanol oxidation, V2/Et acetaldehyde reduction)",horse liver ADH1E S48T [2],20 s⁻¹
same,"Turnover number (V1/Et ethanol oxidation, V2/Et acetaldehyde reduction)",horse liver ADH1E S48A,0.29 s⁻¹
same,"Turnover number (V1/Et ethanol oxidation, V2/Et acetaldehyde reduction)","horse liver ADH1E F93A [3]; pH 8.0, 25 °C",20 s⁻¹
same,"Turnover number (V1/Et ethanol oxidation, V2/Et acetaldehyde reduction)",[4],35 s⁻¹
same,K m (transient reaction),[5],150 mM
same,k max (transient oxidation or reduction),[5],58 s⁻¹
same,"Turnover number (V1/Et ethanol oxidation, V2/Et acetaldehyde reduction)",[10],47 s⁻¹
same,K m (transient reaction),[6],2.1 mM
same,k max (transient oxidation or reduction),[6],390 s⁻¹
CCO [ethanol],"Turnover number (V1/Et ethanol oxidation, V2/Et acetaldehyde reduction)",horse liver ADH1E S48T [2],1.7 s⁻¹
same,"Turnover number (V1/Et ethanol oxidation, V2/Et acetaldehyde reduction)",horse liver ADH1E S48A,0.01 s⁻¹
same,"Catalytic efficiency (V1/EtKb, V2/EtKp)","horse liver ADH1E F93A [3]; pH 8.0, 25 °C",1.7 mM⁻¹ s⁻¹
same,"Turnover number (V1/Et ethanol oxidation, V2/Et acetaldehyde reduction)","horse liver ADH1E F93A [3]; pH 8.0, 25 °C",0.35 s⁻¹
same,"Turnover number (V1/Et ethanol oxidation, V2/Et acetaldehyde reduction)",[4],0.29 s⁻¹
same,K m (transient reaction),[5],38 mM
same,k max (transient oxidation or reduction),[5],72 s⁻¹
same,K m (transient reaction),horse liver ADH1E F93A [8],26 mM
same,k max (transient oxidation),horse liver ADH1E F93A [8],22 s⁻¹
same,"Catalytic efficiency (V1/EtKb, V2/EtKp)",[10],10 mM⁻¹ s⁻¹
same,"Turnover number (V1/Et ethanol oxidation, V2/Et acetaldehyde reduction)",[10],3.5 s⁻¹
same,K m (transient reaction),[6],4.1 mM
same,k max (transient oxidation or reduction),[6],180 s⁻¹
OCC(F)(F)C(F)(F)C(F)(F)F [heptafluorobutanol],Ki,[11]; [15],53 µM
same,Ki,[12],5.3 µM
"OCc1c(F)c(F)c(F)c(F)c1F [pentafluorobenzyl alcohol, 2,3,4,5,6-pentafluorobenzyl alcohol]",Ki,horse liver ADH1E S48T [13],740 µM
same,Ki,horse liver ADH1E F93A [14],51 µM
same,Ki,[11],> 10000 µM
same,Ki,[12]; [15],0.52 µM
"CC(O)c1ccccc1 (stereo not shown) [sec-Phenethyl alcohol, sec-phenethyl alcohol]",Ratio of V/Km for (R)- to (S)-enantiomers,[1],0.067
same,Ratio of V/Km for (R)- to (S)-enantiomers,horse liver ADH1E F93A [3],0.34
same,Increase of the R/S ratio (inversion of enantioselectivity) as compared to wild-type enzyme,[4],190 fold
same,Ratio of V/Km for (R)- to (S)-enantiomers,[4],13.
"OCC(F)(F)F [trifluoroethanol, 2,2,2-trifluoroethanol]",Ki,horse liver ADH1E S48T [13],98 µM
same,Ki,horse liver ADH1E F93A [14],53 µM
same,Ki,[11],600 µM
same,Type of inhibition,[11],uncompetitive inhibitor against varied concentrations of NAD^+
same,Ki,[12]; [15],8.4 µM
